Data as given in PubChem BioAssay AID488830 (Molecular Libraries Program, Specialized Chemistry Center, …, 2010).
The source made the active and inactive calls.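 How the source made its calls: active means IC50 at or below 10 µM; inactive means the rest.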

test system: HeLa UbG76V-GFP reporter turnover, GFP imaging; experiment: inhibitors of p97-dependent reporter degradation, SAR follow-up, imaging, human cell line, second optimization round (AID 488830)
Outline: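 test system = UbG76V-GFP reporter HeLa cells | probe or stimulus = 4 µM MG132 reporter-loading pre-treatment | timing = 1 h MG132, 70–170 min compound chase | technique = GFP fluorescence imaging, mean per-cell intensity over ~500 cells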

Row | Compound | IC50
1 | O=C(NCc1ccco1)c1cc(S(=O)(=O)N2CCOCC2)ccc1Cl | > 25 µM (inactive)
2 | Cc1c(F)cccc1Nc1nc(NCc2ccccc2)c2ccccc2n1 | 3.7 µM
3 | CC(C)Sc1oc(-c2ccco2)nc1S(=O)(=O)c1ccc(F)cc1 | 28 µM (inactive)
4 | Cc1ccc2c(NCc3ccccc3)nc(NCc3ccccc3)nc2c1 | 6.1 µM
5 | CN1CCN(S(=O)(=O)c2ccc(NC(=O)c3cccc(S(=O)(=O)N4CCCC4)c3)cc2)CC1 | > 25 µM (inactive)
6 | Clc1ccc2nc(NCc3ccccc3)nc(NCc3ccccc3)c2c1 | 6.6 µM
7 | Fc1ccc(CNc2nc(Cl)nc3ccccc23)cc1 | 21 µM (inactive)
8 | CC(=O)Nc1ccc(NC(=O)c2ccccc2F)cc1 | > 25 µM (inactive)
9 | CC1(C)N(O)CC(c2cccs2)=[N+]1[O-] | > 25 µM (inactive)
10 | Clc1ccc2c(NCc3ccccc3)nc(NCc3ccccc3)nc2c1 | 6.3 µM
11 | Fc1ccccc1CNc1nc(Cl)nc2ccccc12 | 15 µM (inactive)
12 | N#Cc1ccc2c(NCc3ccccc3)nc(NCc3ccccc3)nc2c1 | 21 µM (inactive)
13 | c1ccc(CNc2nc(N3CCNc4ccccc43)nc3ccccc23)cc1 | 6.3 µM
14 | c1ccc(CNc2nc(N3CCOc4ccccc43)nc3ccccc23)cc1 | 7 µM
15 | Clc1cccc(Nc2nc(NCc3cccc(Br)c3)c3ccccc3n2)c1 | 9.9 µM
16 | COc1ccc(Cl)cc1Nc1nc(NCc2ccccc2)c2ccccc2n1 | 16 µM (inactive)
17 | Cc1ccc(CNc2nc(Cl)nc3ccccc23)cc1 | > 25 µM (inactive)

Row | Compound | IC50
18 | COc1ccc(Nc2nc(Nc3cccc(Cl)c3)nc3ccccc23)cc1 | 13 µM (inactive)
19 | Fc1cccc(CNc2nc(Nc3cccc(Cl)c3)nc3ccccc23)c1 | 6.3 µM
20 | Cc1cccc(CNc2nc(Nc3cccc(Cl)c3)nc3ccccc23)c1 | 9.7 µM
21 | Cc1cc(F)cc(Nc2nc(NCc3ccccc3)c3ccccc3n2)c1 | 5.4 µM
22 | COc1cccc(CNc2nc(Cl)nc3ccccc23)c1 | 13 µM (inactive)
23 | Fc1ccc2c(NCc3ccccc3)nc(NCc3ccccc3)nc2c1 | 6.1 µM
24 | Cc1ccc(Nc2nc(Nc3cccc(Cl)c3)nc3ccccc23)cc1 | > 30 µM (inactive)
25 | COc1c(Cl)cccc1Nc1nc(NCc2ccccc2)c2ccccc2n1 | 6.3 µM
26 | COc1ccc(Nc2nc(Nc3ccc(OC)cc3)c3ccccc3n2)cc1 | 23 µM (inactive)
27 | Clc1nc(NCc2cccc(Br)c2)c2ccccc2n1 | 19 µM (inactive)
28 | Clc1ccc(Nc2nc(Nc3cccc(Cl)c3)nc3ccccc23)cc1 | 21 µM (inactive)
29 | Clc1nc(NCc2ccccc2Cl)c2ccccc2n1 | 11 µM (inactive)
30 | O=C1C(C=NCC2CCCO2)=C(O)c2ccccc21 (stereo unspecified) | > 25 µM (inactive)
31 | Cc1c(Cl)cccc1Nc1nc(NCc2ccccc2)c2ccccc2n1 | 5.5 µM
32 | Clc1cccc(Nc2nc(NCc3ccccc3Cl)c3ccccc3n2)c1 | 18 µM (inactive)
33 | Cc1ccc(Nc2nc(NCc3ccccc3)c3ccccc3n2)cc1F | 5.2 µM

The next lines start with the values.

Row | IC50 | Compound
34 | 10 µM (inactive) | Clc1cccc(Nc2nc(NCc3ccc(Br)cc3)c3ccccc3n2)c1
35 | 9.9 µM | COc1cccc(CNc2nc(Nc3cccc(Cl)c3)nc3ccccc23)c1
36 | 19 µM (inactive) | O=[N+]([O-])c1cccc(Nc2nc(NCc3ccccc3)c3ccccc3n2)c1
37 | 12 µM (inactive) | Clc1cccc(Nc2nc(NCc3ccccc3Br)c3ccccc3n2)c1
38 | 8 µM | Fc1ccccc1-c1nc(NCc2ccccc2)c2ccccc2n1
39 | 11 µM (inactive) | COc1ccc(CNc2nc(Nc3cccc(Cl)c3)nc3ccccc23)cc1
40 | 20 µM (inactive) | CC(C)n1c2ccccc2c2nnc(SCC(=O)OCN3C(=O)c4ccccc4C3=O)nc21
41 | 10 µM (inactive) | Brc1ccc2c(NCc3ccccc3)nc(NCc3ccccc3)nc2c1
42 | 7.6 µM | Clc1ccc(CNc2nc(Nc3cccc(Cl)c3)nc3ccccc23)cc1
43 | > 25 µM (inactive) | Cc1ccccc1CNc1nc(Cl)nc2ccccc12
44 | 11 µM (inactive) | COc1ccccc1CNc1nc(Nc2cccc(Cl)c2)nc2ccccc12
45 | > 30 µM (inactive) | O=S(=O)(NC1CCCCC1)c1ccc(Br)cc1
46 | 16 µM (inactive) | Clc1cccc2nc(NCc3ccccc3)nc(NCc3ccccc3)c12
47 | 13 µM (inactive) | Clc1nc(NCc2ccccc2Br)c2ccccc2n1
48 | 15 µM (inactive) | Clc1nc(NCc2ccc(Br)cc2)c2ccccc2n1
49 | 15 µM (inactive) | Clc1cccc(CNc2nc(Nc3cccc(Cl)c3)nc3ccccc23)c1
50 | > 30 µM (inactive) | Brc1cccc2c(NCc3ccccc3)nc(NCc3ccccc3)nc12
51 | 8.8 µM | COc1cc2nc(NCc3ccccc3)nc(NCc3ccccc3)c2cc1OC
52 | 4.7 µM | COc1ccc(Nc2nc(NCc3ccccc3)c3ccccc3n2)cc1F
53 | 20 µM (inactive) | Fc1cccc(CNc2nc(Cl)nc3ccccc23)c1
54 | 7.8 µM | Fc1ccccc1CNc1nc(Nc2cccc(Cl)c2)nc2ccccc12
55 | 5.7 µM | Fc1ccc(CNc2nc(Nc3cccc(Cl)c3)nc3ccccc23)cc1
56 | 7.2 µM | c1ccc(Nc2nc(Nc3ccccc3)c3ccccc3n2)cc1
57 | 8.2 µM | Fc1ccc2nc(NCc3ccccc3)nc(NCc3ccccc3)c2c1

Row | IC50 | Compound
58 | > 25 µM (inactive) | Cc1ccc(C2=[N+]([O-])C3(CCCCC/C3=N\O)N(O)C2(C)C)o1 (stereo unspecified)
59 | 10 µM (inactive) | COc1cccc2c(NCc3ccccc3)nc(NCc3ccccc3)nc12
60 | 11 µM (inactive) | c1ccc(CNc2nc(N3CCc4ccccc43)nc3ccccc23)cc1
61 | 22 µM (inactive) | Cc1cccc(CNc2nc(Cl)nc3ccccc23)c1
62 | 13 µM (inactive) | Fc1cccc2nc(NCc3ccccc3)nc(NCc3ccccc3)c12
63 | 21 µM (inactive) | FC(F)(F)c1cccc(Nc2nc(NCc3ccccc3)c3ccccc3n2)c1
64 | 14 µM (inactive) | Clc1ccc(CNc2nc(Cl)nc3ccccc23)cc1
65 | 18 µM (inactive) | COc1ccc(CNc2nc(Cl)nc3ccccc23)cc1
66 | > 25 µM (inactive) | CCOC(=O)NC(NC(=O)OCC)C(=O)c1ccc(F)cc1
67 | 12 µM (inactive) | Clc1cccc(Nc2nc(Nc3ccccc3)c3ccccc3n2)c1
68 | 10 µM (inactive) | c1ccc(CNc2nc(N3CCCc4ccccc43)nc3ccccc23)cc1
69 | 8.6 µM | COc1ccc2nc(NCc3ccccc3)nc(NCc3ccccc3)c2c1
70 | 7 µM | Cc1ccc(Cl)cc1Nc1nc(NCc2ccccc2)c2ccccc2n1
71 | 12 µM (inactive) | Cc1ccc(CNc2nc(Nc3cccc(Cl)c3)nc3ccccc23)cc1
72 | > 25 µM (inactive) | CC(C)(C)NC(=O)Nc1ccc2nccnc2c1
73 | 5 µM | Cc1ccc(F)cc1Nc1nc(NCc2ccccc2)c2ccccc2n1
74 | 18 µM (inactive) | Clc1cccc(CNc2nc(Cl)nc3ccccc23)c1
75 | 9.3 µM | COc1ccc(F)cc1Nc1nc(NCc2ccccc2)c2ccccc2n1
76 | 19 µM (inactive) | COc1ccccc1CNc1nc(Cl)nc2ccccc12
77 | 19 µM (inactive) | FC(F)(F)c1ccc2c(NCc3ccccc3)nc(NCc3ccccc3)nc2c1
78 | 12 µM (inactive) | COc1c(F)cccc1Nc1nc(NCc2ccccc2)c2ccccc2n1
79 | 21 µM (inactive) | Cc1ccc(Nc2nc(Nc3ccc(C)cc3)c3ccccc3n2)cc1
80 | 12 µM (inactive) | O=C(C1CCCN(S(=O)(=O)c2cnc[nH]2)C1)N(CCc1ccccc1)Cc1ccccc1 (stereo unspecified)
81 | 18 µM (inactive) | Fc1cccc2c(NCc3ccccc3)nc(NCc3ccccc3)nc12
